# According to ChEMBL document CHEMBL3588845, “Protozoan Parasite Growth Inhibitors Discovered by Cross-Screening Yield Potent Scaffolds for Lead Discovery” (J Med Chem, 2015):
# pEC50: −log10 of the molar value.
# Assays:
# [1] = Protein binding in plasma (unknown origin) assessed as fraction unbound; assay type: ADME, cell-free
# Leishmania major [2] = test: Antiparasite activity against luciferase-expressing Leishmania major amastigotes isolated from infected in mouse RAW264.7 cells assessed as growth inhibition incubated for 96 hrs by luciferase reporter gene assay; assay type: functional, organism-based; settings: RAW264.7, 96 h
# Plasmodium falciparum [3] = test: Antiparasite activity against Plasmodium falciparum D6 assessed as growth inhibition incubated for 72 hrs by SYBR green fluorescence assay; assay type: functional, organism-based; settings: D6, 72 h
# [4] = Toxicity against human HepG2 cells incubated for 48 hrs by MTT assay; assay type: cell-based; settings: read-out: TC50
# Trypanosoma brucei [5] = test: Antiparasite activity against Trypanosoma brucei 427 assessed as growth inhibition incubated for 48 hrs by PrestoBlue based fluorescence assay; assay type: functional, organism-based; settings: Trypanosoma brucei, 427, 48 h
# Leishmania major [6] = test: Antiparasite activity against Leishmania major promastigotes assessed as growth inhibition incubated for 44 hrs by alamar blue dye based fluorescence assay; assay type: functional, organism-based
# [7] = Aqueous solubility of the compound; assay type: physicochemical; settings: buffer
# Method in brief: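 Aqueous solubility measured as thermodynamic solubility.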
# Trypanosoma cruzi = test: Antiparasite activity against Trypanosoma cruzi Tulahuen expressing beta-galactosidase assessed as growth inhibition incubated for 96 hrs by CPRG dye based assay; assay type: functional, organism-based
# Plasmodium falciparum [8] = test: Antiparasite activity against drug resistant Plasmodium falciparum W2 assessed as growth inhibition incubated for 72 hrs by SYBR green fluorescence assay; assay type: functional, organism-based; settings: W2, 72 h
# Plasmodium falciparum [9] = test: Antiparasite activity against drug resistant Plasmodium falciparum C235 assessed as growth inhibition incubated for 72 hrs by SYBR green fluorescence assay; assay type: functional, organism-based; settings: C235, 72 h
# Trypanosoma brucei [10] = test: Antiparasite activity against Trypanosoma brucei 427 assessed as growth inhibition at 5 uM incubated for 48 hrs by PrestoBlue based fluorescence assay; assay type: functional; settings: Trypanosoma brucei, 427, 48 h; read-out: GI
# Hepatocyte = test: Intrinsic clearance in rat hepatocytes assessed per 10^6 cells; assay type: ADME, cell-based
SMILES,Fu [1] [%],pEC50 (Leishmania major [2]),pEC50 (Plasmodium falciparum [3]),CC50 at 48 h [4] [µM],pEC50 (Trypanosoma brucei [5]),pEC50 (Leishmania major [6]),solubility [7] [µM],pEC50 (Trypanosoma cruzi),pEC50 (Plasmodium falciparum [8]),pEC50 (Plasmodium falciparum [9]),inhibition of growth at 5 µM (Trypanosoma brucei [10]) [%],CLH (Hepatocyte) [µL/min]
Fc1cccc(COc2ccc(Nc3ncnc4ccc(-c5cccc(N6CCOCC6)c5)cc34)cc2Cl)c1,< 1,5.10,6.64,> 15,7.38,5.52,< 1,5.74,,,,
CN1CCCN(S(=O)(=O)c2ccc(-c3ccc4nncc(Nc5ccc(OCc6cccc(F)c6)c(Cl)c5)c4c3)cc2)CC1,,5.97,7.57,7.3,6.24,5.39,,5.66,7.20,7.72,,
CN1CCN(S(=O)(=O)c2ccc(-c3ccc4c(Nc5ccc(OCc6cccc(F)c6)c(Cl)c5)ccnc4c3)cc2)CC1,< 1,5.80,7.72,> 4,7.10,6.00,,6.14,7.38,7.41,,
Fc1cccc(COc2ccc(Nc3nccc4ccc(-c5cccc(N6CCOCC6)c5)cc34)cc2Cl)c1,,5.22,5.59,> 28,,< 4.82,,< 4.30,4.72,5.21,0.1,
Fc1cccc(COc2ccc(Nc3nccc4cc(-c5cccc(N6CCOCC6)c5)ccc34)cc2Cl)c1,,5.66,5.55,> 28,,< 4.82,,< 4.30,4.72,5.33,12,
CN1CCN(S(=O)(=O)c2ccc(-c3ccc4c(Nc5ccc(OCc6cccc(F)c6)c(Cl)c5)cnnc4c3)cc2)CC1,,5.70,7.85,> 15,6.00,5.24,,5.51,7.26,7.60,,
Fc1cccc(COc2ccc(Nc3nncc4ccc(-c5cccc(N6CCOCC6)c5)cc34)cc2Cl)c1,,5.77,6.96,> 15,6.54,< 4.82,,< 4.30,6.21,6.40,,
Fc1cccc(COc2ccc(Nc3nncc4cc(-c5cccc(N6CCOCC6)c5)ccc34)cc2Cl)c1,,5.66,6.62,> 15,5.85,< 4.82,,< 4.30,6.21,6.47,,
O=S(=O)(c1ccc(-c2ccc3cnnc(Nc4ccc(OCc5ccccc5)c(Cl)c4)c3c2)cc1)N1CCOCC1,,< 5.40,6.27,> 5.2,6.07,< 5.47,,< 4.30,5.77,5.92,,
O=S(=O)(c1ccc(-c2ccc3c(Nc4ccc(OCc5ccccc5)c(Cl)c4)nncc3c2)cc1)N1CCOCC1,,< 4.82,6.96,> 15,6.00,< 4.82,,< 4.30,6.46,6.77,,
CN1CCN(S(=O)(=O)c2ccc(-c3ccc4cnnc(Nc5ccc(OCc6cccc(F)c6)c(Cl)c5)c4c3)cc2)CC1,,< 5.40,6.89,> 5,5.70,< 5.49,,< 4.30,6.37,6.42,,
CN1CCN(S(=O)(=O)c2ccc(-c3ccc4c(Nc5ccc(OCc6cccc(F)c6)c(Cl)c5)nncc4c3)cc2)CC1,,< 4.82,7.35,> 15,5.92,5.89,,4.74,6.89,7.12,,
CN1CCCN(S(=O)(=O)c2ccc(-c3ccc4cnnc(Nc5ccc(OCc6cccc(F)c6)c(Cl)c5)c4c3)cc2)CC1,,5.25,7.03,14,6.21,< 4.82,,4.77,6.60,6.74,,
CN1CCCN(S(=O)(=O)c2ccc(-c3ccc4c(Nc5ccc(OCc6cccc(F)c6)c(Cl)c5)nncc4c3)cc2)CC1,,5.96,7.54,3.4,6.29,6.39,,5.89,7.19,7.35,,
N#Cc1cnc2ccc(-c3cccc(N4CCOCC4)c3)cc2c1Nc1ccc(OCc2cccc(F)c2)c(Cl)c1,,< 4.82,6.32,> 15,,< 4.82,,< 4.30,6.00,6.14,49,
N#Cc1cnc2ccc(-c3cccc(N4CCOCC4)c3)cc2c1Nc1ccc(OCc2ccccc2)c(Cl)c1,,< 4.82,6.01,> 15,6.12,< 4.82,,< 4.30,6.09,6.01,,
N#Cc1cnc2ccc(-c3ccc(S(=O)(=O)N4CCOCC4)cc3)cc2c1Nc1ccc(OCc2cccc(F)c2)c(Cl)c1,,< 4.82,6.80,> 15,,< 4.82,,< 4.30,6.52,6.62,15,
N#Cc1cnc2ccc(-c3ccc(S(=O)(=O)N4CCOCC4)cc3)cc2c1Nc1ccc(OCc2ccccc2)c(Cl)c1,,< 4.82,6.55,> 15,,< 4.82,,< 4.30,6.24,6.39,33,
CN1CCN(S(=O)(=O)c2ccc(-c3ccc4ncc(C#N)c(Nc5ccc(OCc6cccc(F)c6)c(Cl)c5)c4c3)cc2)CC1,,< 4.82,7.09,> 15,5.96,< 4.82,,< 4.30,6.70,6.96,,
CN1CCN(S(=O)(=O)c2ccc(-c3ccc4ncc(C#N)c(Nc5ccc(OCc6ccccc6)c(Cl)c5)c4c3)cc2)CC1,,< 4.82,6.68,> 15,5.72,5.39,,< 4.30,6.29,6.59,,
CN1CCCN(S(=O)(=O)c2ccc(-c3ccc4ncc(C#N)c(Nc5ccc(OCc6cccc(F)c6)c(Cl)c5)c4c3)cc2)CC1,< 1,5.80,7.33,> 15,6.46,6.04,,7.05,7.00,7.18,,37.95
CN1CCCN(S(=O)(=O)c2ccc(-c3ccc4ncc(C#N)c(Nc5ccc(OCc6ccccc6)c(Cl)c5)c4c3)cc2)CC1,,5.64,7.24,13,6.37,5.80,,6.02,7.08,7.24,,
